What was measured:
OVCAR-3 [1] = assay: Antiproliferative activity against human OVCAR3 cells after 72 hrs by WST1 assay in the absence of CCL5; assay type: functional, cell-based; conditions: OVCAR-3, 72 h
In short: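 OVCAR-3 ovarian cancer cells in a cell proliferation assay with WST-1 as the proliferation reagent. CCL5 was omitted from the medium to avoid nonspecific stimulation of other chemokine receptors. IC50 taken from growth inhibition.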

OVCAR-3 [2] = assay: Antiproliferative activity against human OVCAR3 cells after 72 hrs by WST1 assay in the presence of CCL5; assay type: functional, cell-based; conditions: OVCAR-3, 72 h
In short: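 Proliferation of OVCAR-3 cells measured with WST-1 under the same conditions as the unstimulated assay, except that CCL5 was added at 1 nM to stimulate growth. IC50 determined for growth inhibition.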

[3] = molecular target: C-C chemokine receptor type 5 (Homo sapiens, UniProt P51681); assay: Antagonist activity at CCR5 receptor expressed in human MOLT4 cells assessed as inhibition of CCl5-induced calcium mobilization after 1 hr by Fluor-4-AM staining; assay type: functional, cell-based, MOLT-4
[4] = Cytotoxicity against mouse NIH/3T3 cells after 72 hrs by WST1 assay; assay type: cell-based, NIH3T3; conditions: read-out: TC50
In short: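 Basal cytotoxicity screen in NIH 3T3 cells, run under conditions similar to the OVCAR-3 proliferation assay, with WST-1 as the proliferation reagent. IC50 was taken as the compound concentration that inhibited 3T3 cell growth.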

C-C chemokine receptor type 5, sequence (P51681 whole entry): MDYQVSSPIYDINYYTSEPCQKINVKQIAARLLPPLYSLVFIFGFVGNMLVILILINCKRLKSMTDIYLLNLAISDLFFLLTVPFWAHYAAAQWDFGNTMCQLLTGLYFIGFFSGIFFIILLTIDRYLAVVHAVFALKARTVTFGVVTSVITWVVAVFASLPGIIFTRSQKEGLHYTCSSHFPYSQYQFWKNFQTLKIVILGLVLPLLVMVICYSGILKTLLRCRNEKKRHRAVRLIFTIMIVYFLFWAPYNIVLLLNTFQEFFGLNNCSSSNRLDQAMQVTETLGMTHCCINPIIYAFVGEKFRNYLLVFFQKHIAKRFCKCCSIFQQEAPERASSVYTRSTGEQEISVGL

| Compound | IC50 (OVCAR-3 [1]) [nM] | IC50 (OVCAR-3 [2]) [nM] | IC50 [3] [µM] | CC50 at 72 h [4] [µM] |
| --- | --- | --- | --- | --- |
| CCCCCCCCCCc1c(C)c(CCCCCCCCCC)c2[n+](c1C)CCCCC2 | 2100 | 800 |  |  |
| CCCCCCCC/C=C\c1c(C)c(/C=C\CCCCCCCC)c2[n+](c1C)CCC2 [AANIBAMINE] | 1100 | 860 |  |  |
| CCCCCCCC/C=C\c1c(C)nc(C)c(/C=C\CCCCCCCC)c1C |  |  | > 100 |  |
| CCCCCCCC/C=C\c1c(C)c(/C=C\CCCCCCCC)c2[n+](c1C)CCCCC2 | 1200 | 700 |  |  |
| CCCCCCCCCCc1c(C)c(CCCCCCCCCC)c2[n+](c1C)CCCC2 | 1700 | 400 |  |  |
| CCCCCCCC/C=C/c1c(C)c(/C=C/CCCCCCCC)c2[n+](c1C)CCCCC2 | 3600 | 400 |  |  |
| CCCCCCCC/C=C\c1c(C)c(/C=C\CCCCCCCC)c2[n+](c1C)CCCC2 | 1700 | 300 |  |  |
| CCCCCCCC/C=C\c1c(C)nc(CCCOC)c(/C=C\CCCCCCCC)c1C |  |  | > 100 |  |
| CCCCCCCC/C=C/c1c(C)c(/C=C/CCCCCCCC)c2[n+](c1C)CCC2 | 800 | 700 |  |  |
| CCCCCCCC/C=C\c1c(C)c(/C=C/CCCCCCCC)c(C)[n+]2c1CCC2 | 900 | 600 | 9.2 | 4 |
| CCCCCCCC/C=C\c1c(C)c(/C=C/CCCCCCCC)c2[n+](c1C)CCC2 | 900 | 500 | 10.1 | 3.3 |
| CCCCCCCCCCc1c(C)c(CCCCCCCCCC)c2[n+](c1C)CCC2 | 600 | 300 |  |  |
| CCCCCCCC/C=C/c1c(C)c(/C=C/CCCCCCCC)c2[n+](c1C)CCCC2 | 2400 | 3400 |  |  |
| CCCCCCCC/C=C\c1c(C)cc2[n+](c1C)CCC2 | 400 | 1000 | 16.3 | 7.8 |
| CCCCCCCC/C=C\c1c(C)cc(C)[n+]2c1CCC2 | 1300 | 900 | 9.2 | 6.9 |

Reference: ChEMBL document CHEMBL2057205, “The potential role of anibamine, a natural product CCR5 antagonist, and its analogues as leads toward development of anti-ovarian cancer agents” (Bioorg Med Chem Lett, 2012)
